A short description of data set [1]: Chemical stability of the compound. It is filed as physicochemical.
The nature of data set [2]: Kinetic solubility of the compound in water at pH 7 by HPLC analysis. It is filed as physicochemical. The note with it: read-out: Kinetic_solubility.
Data set [3] can be described thus: Metabolic stability of the compound in human liver microsomes assessed as compound remaining after 1 hr. It is filed as ADME, Microsome. The note with it: read-out: Stability. An outline of the steps:
(§1)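 Pooled human or CD-1 mouse liver microsomes incubated with compound for 1 h. Percentage of compound remaining calculated from analyte/internal standard peak area ratios.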
On the technique in general: Liver microsomes are vesicles of endoplasmic reticulum, rich in cytochrome P450 enzymes.

Data set [4] can be described thus: Metabolic stability of the compound in CD-1 mouse liver microsomes assessed as compound remaining after 1 hr. It is filed as ADME, Microsome. The note with it: read-out: Stability. An outline of the steps: as §1
Data set [5] can be described thus: AUC (0 to infinity) in CD-1 mouse plasma at 40 mg/kg, po. Type of data set: ADME, organism-based. Details: dose 40 mg/kg, route oral, time infinity. An outline of the steps: (§2)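 CD-1 mice given a single oral dose of 40 mg/kg, suspended in 0.5% carboxymethylcellulose/0.08% Tween 80 in water. Plasma and lung samples quantified by LC-MS/MS. AUC extrapolated to infinity. Lung/plasma ratio is lung AUC divided by plasma AUC.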

A short description of data set [6]: Cmax in CD-1 mouse plasma at 40 mg/kg, po. It is filed as ADME, organism-based. Details: dose 40 mg/kg, route oral. An outline of the steps: as §2
A short description of data set [7]: Half life in CD-1 mouse plasma at 40 mg/kg, po. Type of data set: ADME, organism-based. Details: dose 40 mg/kg, route oral. An outline of the steps: as §2
Data set [8] is described as follows: AUC (0 to infinity) in CD-1 mouse lung at 40 mg/kg, po. It is filed as ADME, organism-based. Details: dose 40 mg/kg, route oral, time infinity. An outline of the steps: as §2
The nature of data set [9]: Cmax in CD-1 mouse lung at 40 mg/kg, po. Type of data set: ADME, organism-based. Details: dose 40 mg/kg, route oral. Summed up: as §2
A short description of data set [10]: Half life in CD-1 mouse lung at 40 mg/kg, po. Type of data set: ADME, organism-based. Details: dose 40 mg/kg, route oral. Summed up:
as §2

Data set [11] deals with Mycobacterium tuberculosis. Briefly: Antimicrobial activity against Mycobacterium tuberculosis infected in BALB/c mouse assessed as fold reduction in lung CFU at 100 mg/kg, po administered 11 days after post infection qd for 5 days per week for 3 weeks relative to PA-824. Type of data set: functional. Summed up:
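Groups of 7 M. tb-infected BALB/c mice dosed orally at 100 mg/kg daily, 5 days/week for 3 weeks, starting on day 11 postinfection. Readout is the average lung CFU reduction in treated mice divided by the average CFU reduction in mice given the reference nitroimidazooxazine.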

Data set [12] deals with Mycobacterium tuberculosis. Briefly: Antimicrobial activity against Mycobacterium tuberculosis infected in chronic BALB/c mouse infection model assessed as fold reduction in lung CFU at 30 mg/kg, po administered daily 5 days a week for 8 weeks starting 50 days post-infection. It is filed as functional. An outline of the steps: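 Chronic infection model: groups of 7 M. tb-infected BALB/c mice given 30 mg/kg orally, daily 5 days/week for 8 weeks, starting about 50 days postinfection. Lung CFU reduction expressed relative to the reference drug.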

Data set [13] in a line: Cmax in Sprague-Dawley rat at 1 mg/kg, iv. It is filed as ADME, organism-based. The arrangement: dose 1 mg/kg, route intravenous. The note with it: in vivo.
A short description of data set [14]: Tmax in Sprague-Dawley rat at 1 mg/kg, iv. It is filed as ADME, organism-based. Details: dose 1 mg/kg, route intravenous. The note with it: in vivo.
Data set [15] in a line: AUC (0 to 24 hrs) in Sprague-Dawley rat at 1 mg/kg, iv. The arrangement: time < 24 hr, dose 1 mg/kg, route intravenous. It is filed as ADME, organism-based. The note with it: plasma.
A short description of data set [16]: Cmax in Sprague-Dawley rat at 20 mg/kg, po. The note with it: in vivo. Details: dose 20 mg/kg, route oral. Type of data set: ADME, organism-based.
The nature of data set [17]: Tmax in Sprague-Dawley rat at 20 mg/kg, po. The note with it: in vivo. Details: dose 20 mg/kg, route oral. Type of data set: ADME, organism-based.
Data set [18] can be described thus: Half life in Sprague-Dawley rat at 1 mg/kg, iv. Type of data set: ADME, organism-based. Details: dose 1 mg/kg, route intravenous. The note with it: in vivo.
Data set [19] in a line: AUC (0 to 24 hrs) in Sprague-Dawley rat at 20 mg/kg, po. It is filed as ADME, organism-based. The arrangement: time < 24 hr, dose 20 mg/kg, route oral. The note with it: plasma.
The nature of data set [20]: Oral bioavailability in Sprague-Dawley rat at 20 mg/kg. The note with it: in vivo. It is filed as ADME, organism-based.
A short description of data set [21]: Cmax in Beagle dog at 2 mg/kg, iv. The note with it: in vivo. Details: dose 2 mg/kg, route intravenous. Type of data set: ADME, organism-based, Canis lupus familiaris.
The nature of data set [22]: Tmax in Beagle dog at 2 mg/kg, iv. It is filed as ADME, organism-based, Canis lupus familiaris. The arrangement: dose 2 mg/kg, route intravenous. The note with it: in vivo.
Data set [23] can be described thus: AUC (0 to 72 hrs) in Beagle dog at 2 mg/kg, iv. The note with it: plasma. The arrangement: time < 72 hr, dose 2 mg/kg, route intravenous. It is filed as ADME, organism-based, Canis lupus familiaris.
Data set [24] is described as follows: Cmax in Beagle dog at 20 mg/kg, po. It is filed as ADME, organism-based, Canis lupus familiaris. Details: dose 20 mg/kg, route oral. The note with it: in vivo.
Data set [25] is described as follows: Tmax in Beagle dog at 20 mg/kg, po. Type of data set: ADME, organism-based, Canis lupus familiaris. The arrangement: dose 20 mg/kg, route oral. The note with it: in vivo.
Data set [26] is described as follows: Half life in Beagle dog at 20 mg/kg, po. The arrangement: dose 20 mg/kg, route oral. The note with it: in vivo. Type of data set: ADME, organism-based, Canis lupus familiaris.
A short description of data set [27]: AUC (0 to 72 hrs) in Beagle dog at 20 mg/kg, po. It is filed as ADME, organism-based, Canis lupus familiaris. The arrangement: time < 72 hr, dose 20 mg/kg, route oral. The note with it: plasma.
Data set [28] can be described thus: Oral bioavailability in Beagle dog at 20 mg/kg. Type of data set: ADME, organism-based, Canis lupus familiaris. The note with it: in vivo.
Data set [29] in a line: Octanol-water partition coefficient, log P of the compound by shake-flask method. Type of data set: physicochemical. Summed up: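 Octanol-water partition coefficient measured by the shake-flask method.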
Data set [30] in a line: Thermodynamic solubility of the compound at pH 1. Type of data set: physicochemical. The note with it: buffer, read-out: Therm_solubility.
A short description of data set [31]: Thermodynamic solubility of the compound at pH 7.4. Type of data set: physicochemical. The note with it: buffer, read-out: Therm_solubility.
Data set [32] can be described thus: Plasma protein binding in human at 10 uM. Type of data set: ADME, cell-free. The note with it: read-out: PPB (converted). Summed up:
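Human plasma protein binding measured by equilibrium dialysis, with overnight incubation of compound at 10 μM containing 1% DMSO.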

In data set [33] the target is Voltage-gated inwardly rectifying potassium channel KCNH2 (Homo sapiens, UniProt Q12809). Briefly: Inhibition of human Erg expressed in HEK293 cells by FAST patch clamp analysis. Type of data set: cell-based.
Data set [34] relates to Salmonella typhimurium. Briefly: Induction of mutagenesis in Salmonella Typhimurium TA98 in absence of rat liver S9 fraction by Ames test. It is filed as toxicity, organism-based. The note with it: salmonella enterica subsp. enterica serovar typhimurium. Summed up: (§3)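 MicroAmes reverse mutation screen in Salmonella TA98 and TA100, preincubated with and without rat liver S9, at 0.25-250 μg/well.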

The test system of data set [35] is Salmonella typhimurium. Description: Induction of mutagenesis in Salmonella Typhimurium TA98 in presence of rat liver S9 fraction by Ames test. Type of data set: toxicity, organism-based. The note with it: salmonella enterica subsp. enterica serovar typhimurium. Summed up: as §3
(In the Ames test, an excess of revertant colonies over the control signals mutagenicity.)

Data set [36] deals with Salmonella typhimurium. Description: Induction of mutagenesis in Salmonella Typhimurium TA100 in absence of rat liver S9 fraction by Ames test. It is filed as toxicity, organism-based. The note with it: salmonella enterica subsp. enterica serovar typhimurium. An outline of the steps: as §3
The subject of data set [37] is Salmonella typhimurium. Description: Induction of mutagenesis in Salmonella Typhimurium TA100 in presence of rat liver S9 fraction by Ames test. Type of data set: toxicity, organism-based. The note with it: salmonella enterica subsp. enterica serovar typhimurium. Summed up:
as §3

Data set [38] in a line: Cmax in high fat diet fed Beagle dog at 20 mg/kg, po. It is filed as ADME, organism-based, Canis lupus familiaris. The arrangement: dose 20 mg/kg, route oral. The note with it: in vivo.
Data set [39] can be described thus: Tmax in high fat diet fed Beagle dog at 20 mg/kg, po. It is filed as ADME, organism-based, Canis lupus familiaris. The arrangement: dose 20 mg/kg, route oral. The note with it: in vivo.
The nature of data set [40]: Half life in high fat diet fed Beagle dog at 20 mg/kg, po. Type of data set: ADME, organism-based, Canis lupus familiaris. Details: dose 20 mg/kg, route oral. The note with it: in vivo.
Data set [41] in a line: AUC (0 to 72 hrs) in high fat diet fed Beagle dog at 20 mg/kg, po. The arrangement: time < 72 hr, dose 20 mg/kg, route oral. Type of data set: ADME, organism-based, Canis lupus familiaris. The note with it: plasma.
The nature of data set [42]: Half life in Beagle dog at 2 mg/kg, iv. Type of data set: ADME, organism-based, Canis lupus familiaris. The arrangement: dose 2 mg/kg, route intravenous. The note with it: in vivo.

The values that follow come from ChEMBL document CHEMBL1944507, “Structure-activity relationships for amide-, carbamate-, and urea-linked analogues of the tuberculosis drug (6S)-2-nitro-6-{[4-(trifluoromethoxy)benzyl]oxy}-6,7-dihydro-5H-imidazo[2,1-b][1,3]oxazine (PA-824)” (J Med Chem, 2012).

By AUC(0-inf) is commonly meant total exposure, with the tail of the curve extrapolated. Read a low AUC(0-inf) as less exposure. In general, Cmax refers to the peak of the concentration-time curve. By half-life is commonly meant how long it takes for the measured level to halve. One may read the Tmax as the time at which the peak concentration occurs. What is called AUC(0-t) is exposure summed from dosing to a finite time, without extrapolation to infinity. A high value points to more exposure. For orientation: bioavailability means dose-corrected exposure relative to a reference, in per cent. Broadly, the logP is a log measure of how a compound divides between an organic and an aqueous phase. High values mean a more lipophilic compound, low ones a more hydrophilic compound. One may read the IC50 as the midpoint of a concentration-inhibition curve. A higher IC50 goes with weaker potency.

In brackets after ≈: the same amount, converted by molar mass. Bounds are passed on as bounds.

Sequence of Voltage-gated inwardly rectifying potassium channel KCNH2 (Q12809 whole entry): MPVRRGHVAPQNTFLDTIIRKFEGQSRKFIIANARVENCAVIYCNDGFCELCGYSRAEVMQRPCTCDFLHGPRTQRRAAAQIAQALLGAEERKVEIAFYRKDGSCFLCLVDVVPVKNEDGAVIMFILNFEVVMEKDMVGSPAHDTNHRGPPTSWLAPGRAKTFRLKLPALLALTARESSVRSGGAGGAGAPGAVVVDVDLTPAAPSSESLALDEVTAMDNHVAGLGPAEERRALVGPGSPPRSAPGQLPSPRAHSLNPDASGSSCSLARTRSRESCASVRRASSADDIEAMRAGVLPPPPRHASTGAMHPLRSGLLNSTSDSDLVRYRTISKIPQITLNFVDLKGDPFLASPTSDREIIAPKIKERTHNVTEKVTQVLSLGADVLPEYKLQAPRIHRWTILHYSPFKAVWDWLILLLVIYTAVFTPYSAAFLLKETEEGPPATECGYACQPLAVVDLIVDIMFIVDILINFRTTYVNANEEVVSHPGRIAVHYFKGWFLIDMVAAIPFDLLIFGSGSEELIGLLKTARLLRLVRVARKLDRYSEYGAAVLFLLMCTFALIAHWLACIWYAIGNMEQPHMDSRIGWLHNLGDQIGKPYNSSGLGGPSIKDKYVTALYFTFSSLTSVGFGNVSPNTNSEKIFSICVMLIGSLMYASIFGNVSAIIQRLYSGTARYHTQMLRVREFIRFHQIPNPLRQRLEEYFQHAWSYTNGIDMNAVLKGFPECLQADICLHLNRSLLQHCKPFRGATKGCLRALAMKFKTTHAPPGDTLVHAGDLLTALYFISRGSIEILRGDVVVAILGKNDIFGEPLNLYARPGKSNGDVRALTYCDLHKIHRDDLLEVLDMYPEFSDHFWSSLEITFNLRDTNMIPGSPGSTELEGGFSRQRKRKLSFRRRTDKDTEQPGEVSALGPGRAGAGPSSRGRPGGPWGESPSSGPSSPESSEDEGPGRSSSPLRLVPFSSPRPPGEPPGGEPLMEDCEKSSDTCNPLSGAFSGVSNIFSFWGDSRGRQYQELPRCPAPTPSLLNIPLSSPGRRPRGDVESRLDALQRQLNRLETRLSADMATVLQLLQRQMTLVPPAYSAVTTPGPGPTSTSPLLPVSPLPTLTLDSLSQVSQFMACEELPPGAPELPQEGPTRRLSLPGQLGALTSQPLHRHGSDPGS

As to `O=C(N[C@@H]1COc2nc([N+](=O)[O-])cn2C1)Oc1ccc(OC(F)(F)F)cc1`, in data set [1], the Stability result is “Unstable”.

`O=C(O[C@@H]1COc2nc([N+](=O)[O-])cn2C1)N1CCN(c2ccc(OC(F)(F)F)cc2)CC1`: in [2], the solubility kinetic stood at 17 µg/mL (≈ 37.2 µM). In addition, the values for the remaining at 1 h in data set [3] and in data set [4] were 82% and 85%, respectively. Besides, the AUC(0-inf) in [5] came to 53400 ng·h/mL; in data set [8] it was 169000 ng·h/mL. Moreover, the peak concentration (Cmax) came out at 2500 ng/mL in data set [6]; 11700 ng/mL in data set [9]; 700 ng/mL in [13]; 4400 ng/mL in data set [16]; 1700 ng/mL in data set [21]; 5800 ng/mL in data set [24]. The compound also showed a Cmax in data set [38] of 5200 ng/mL. Moreover, the half-life in [7] was 10.5 h; in [10] it was 10.5 h; in data set [18] it was 8.3 h; in [26], 29 h; in [40] it was 30 h; in data set [42] it was 28 h. Further, the entries for the “fold change (FC)” value in data set [11] and in [12] were 5.2 and 0.92, respectively. Also, the Tmax in [14] stood at 4.98 min; in data set [17], 5 h; in data set [22] it was 0.5 h; in data set [25] it was 8 h; in data set [39] it was 12 h. Besides, the area under the curve AUC(0-t) at 24 h in data set [15] stood at 5930 ng·h/mL; in data set [19], 67400 ng·h/mL. Besides, the bioavailability stood at 57% in data set [20] and 84% in data set [28]. Besides, the figures for the AUC(0-t) at 72 h in data set [23], in [27] and in data set [41] were 27600 ng·h/mL, 232000 ng·h/mL and 182000 ng·h/mL, respectively. The same compound registered a log partition coefficient (logP) in data set [29] of 2.82. The solubility thermodynamic was determined as 169 µM (≈ 77.3 µg/mL) in data set [30] and 33 µM (≈ 15.1 µg/mL) in [31]. Moreover, in data set [32], the fraction unbound at 10 µM was 0.09. Further, the concentration for half-maximal inhibition (IC50) in [33] is over 30 µM. Moreover, the Activity result in data set [34], in data set [35], in data set [36] and in data set [37] was “Non-toxic” in each case.
